Data: ChEMBL document CHEMBL1154998, “Enantioselective synthesis of (R)-(+)- and (S)-(-)-higenamine and their analogues with effects on platelet aggregation and experimental animal model of disseminated intravascular coagulation” (Bioorg Med Chem Lett, 2008)
pIC50: −log10 of the molar value. The source made the active and inactive calls. The rule behind the calls is not given here.

Columns and labels:
Rattus norvegicus [1] = assay: Effect on LPS-induced Sprague-Dawley rat disseminated intravascular coagulation model assessed as prolongation of prothrombin time at 10 mg/day or 25 mg/day, po after 2 hrs of fasting for 2 consecutive days; assay type: functional, organism-based
Summary of the method: (§1)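 Male Sprague–Dawley rats (230–270 g) dosed orally in distilled water once daily for 2 days. Ketamine anaesthesia 1 h after the second dose, then LPS 20 mg/kg in saline infused into the tail vein for 3 h. Citrated plasma was used for PT, aPTT and fibrinogen, serum for FDP (semi-quantitative kit, dilution method), and serum by analyzer for AST and BUN. Mean ± SEM, ANOVA with Tukey HSD, n = 6–13 per group.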

Rattus norvegicus [2] = assay: Effect on LPS-induced Sprague-Dawley rat disseminated intravascular coagulation model assessed as amelioration of increased fibrin degradation product levels at 10 mg/day or 25 mg/day, po after 2 hrs of fasting for 2 consecutive days; assay type: functional, organism-based; summary of the method: as §1
Rattus norvegicus [3] = assay: Effect on LPS-induced Sprague-Dawley rat disseminated intravascular coagulation model assessed as prolongation of activated partial […] time at 10 mg/day or 25 mg/day, po after 2 hrs of fasting for 2 consecutive days; assay type: functional, organism-based; summary of the method: as §1
Rattus norvegicus [4] = assay: Effect on LPS-induced Sprague-Dawley rat disseminated intravascular coagulation model assessed as amelioration of increased urea nitrogen levels at 10 mg/day or 25 mg/day, po after 2 hrs of fasting for 2 consecutive days; assay type: functional, organism-based; summary of the method: as §1
Platelet [5] = assay: Inhibition of U46619-induced platelet aggregation in rat blood; assay type: functional, cell-based
Rattus norvegicus [6] = assay: Effect on Sprague-Dawley rat disseminated intravascular coagulation model assessed as prevention of LPS-induced decrease in fibrinogen level at 10 mg/day or 25 mg/day, po after 2 hrs of fasting for 2 consecutive days; assay type: functional, organism-based; summary of the method: as §1
Rattus norvegicus [7] = assay: Effect on Sprague-Dawley rat disseminated intravascular coagulation model assessed as suppression of LPS-induced aspartate aminotransferase levels at 10 mg/day or 25 mg/day, po after 2 hrs of fasting for 2 consecutive days; assay type: functional, organism-based; summary of the method: as §1
Platelet [8] = assay: Inhibition of epinephrine-induced platelet aggregation in rat blood; assay type: functional, cell-based
Platelet [9] = assay: Inhibition of NaAA-induced platelet aggregation in rat blood; assay type: functional, cell-based
Platelet [10] = assay: Inhibition of collagen-induced platelet aggregation in rat blood; assay type: functional, cell-based
Summary of the method: (§2)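 Rat heart blood in 2.2% citrate, spun at 200g for 10 min to give PRP, adjusted to 400–450 × 10⁶ platelets/ml with saline. PRP pre-incubated 3 min, then sample or vehicle added, with ADP (2–5 × 10⁻⁶ M) or collagen (2–5 × 10⁻⁶ g/ml) added 1 min later. Aggregation read on an aggregometer and the 50% inhibitory concentration determined.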

Platelet [11] = assay: Inhibition of ADP-induced platelet aggregation in rat blood; assay type: functional, cell-based; summary of the method: as §2

Row | SMILES | Activity (Rattus norvegicus [1]) | Activity (Rattus norvegicus [2]) | Activity (Rattus norvegicus [3]) | Activity (Rattus norvegicus [4]) | pIC50 (Platelet [5]) | Activity (Rattus norvegicus [6]) | Activity (Rattus norvegicus [7]) | pIC50 (Platelet [8]) | pIC50 (Platelet [9]) | pIC50 (Platelet [10]) | pIC50 (Platelet [11])
1 | Oc1cc2c(cc1O)[C@H](Cc1ccc3ccccc3c1)NCC2 | Active | Active | Active | Active | 4.21 | Active | Active | 6.05 | 5.21 |  | 
2 | Oc1ccc(C[C@@H]2NCCc3cc(O)c(O)cc32)cc1 [(-)-HIGENAMINE] | Active | Active | Active | Active | 4.60 | Active | Active | 5.80 | 5.04 |  | 
3 | Oc1cc2c(cc1O)[C@H](Cc1cccc3ccccc13)NCC2 | Active | Active | Active | Active | 4.80 |  |  | 6.42 | 5.25 | 4.16 | 3.57
4 | Oc1ccc(C[C@H]2NCCc3cc(O)c(O)cc32)cc1 [(+)-HIGENAMINE] | Active | Active | Active | Active | 4.82 |  | Active | 4.85 | 4.96 |  | < 3.00
5 | CC(=O)Oc1ccccc1C(=O)O [ASPIRIN] |  |  |  |  | 3.47 |  |  | 4.28 | 4.18 | 3.38 | < 3.00
6 | Oc1cc2c(cc1O)[C@@H](Cc1cccc3ccccc13)NCC2 | Active | Active | Active | Active | 4.70 |  |  | 5.62 | 4.96 |  | 
7 | Oc1cc2c(cc1O)[C@@H](Cc1ccc3ccccc3c1)NCC2 | Active | Active | Active | Active | 4.31 |  | Active | 4.82 | 5.10 |  | 
